In ChEMBL document CHEMBL5321217, “Identification of pyrrolo[3',4':3,4]cyclohepta[1,2-d][1,2]oxazoles as promising new candidates for the treatment of lymphomas” (Eur J Med Chem, 2023):
Calls of active or inactive are those of the source. The rule behind the calls is not given here.

How the values were obtained:
NCI-H522 = test: Antiproliferative activity against human NCI-H522 cells assessed as growth inhibition incubated for 72 hrs by MTT assay; assay type: functional
NCI-H460 = test: Antiproliferative activity against human NCI-H460 cells assessed as growth inhibition incubated for 72 hrs by MTT assay; assay type: functional
NCI-H322M = test: Antiproliferative activity against human NCI-H322M cells assessed as growth inhibition incubated for 72 hrs by MTT assay; assay type: functional
NCI-H23 = test: Antiproliferative activity against human NCI-H23 cells assessed as growth inhibition incubated for 72 hrs by MTT assay; assay type: functional
NCI-H226 = test: Antiproliferative activity against human NCI-H226 cells assessed as growth inhibition incubated for 72 hrs by MTT assay; assay type: functional
HOP-62 = test: Antiproliferative activity against human HOP-62 cells assessed as growth inhibition incubated for 72 hrs by MTT assay; assay type: functional
CCRF-CEM [1] = test: Antiproliferative activity against human CCRF-CEM cells assessed as growth inhibition incubated for 72 hrs by MTT assay; assay type: functional
HL-60(TB) = test: Antiproliferative activity against human HL-60(TB) cells assessed as growth inhibition incubated for 72 hrs by […]; assay type: functional
In short: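 NCI 60-cell-line panel screen. […] Compounds were dissolved in DMSO as 10 mM stocks, and DMSO in the assays stayed at or below 0.1%.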

K562 = test: Antiproliferative activity against human K562 cells assessed as growth inhibition incubated for 72 hrs by MTT assay; assay type: functional
EKVX = test: Antiproliferative activity against human EKVX cells assessed as growth inhibition incubated for 72 hrs by MTT assay; assay type: functional
HCT-15 = test: Antiproliferative activity against human HCT-15 cells assessed as growth inhibition incubated for 72 hrs by MTT assay; assay type: functional
SF-268 = test: Antiproliferative activity against human SF-268 cells assessed as growth inhibition incubated for 72 hrs by MTT assay; assay type: functional
SF-295 = test: Antiproliferative activity against human SF-295 cells assessed as growth inhibition incubated for 72 hrs by MTT assay; assay type: functional
SNB-19 = test: Antiproliferative activity against human SNB-19 cells assessed as growth inhibition incubated for 72 hrs by MTT assay; assay type: functional
SNB-75 = test: Antiproliferative activity against human SNB-75 cells assessed as growth inhibition incubated for 72 hrs by MTT assay; assay type: functional
U-251 = test: Antiproliferative activity against human U-251 cells assessed as growth inhibition incubated for 72 hrs by MTT assay; assay type: functional
LOX IMVI = test: Antiproliferative activity against human LOX IMVI cells assessed as growth inhibition incubated for 72 hrs by MTT assay; assay type: functional
M14 = test: Antiproliferative activity against human M14 cells assessed as growth inhibition incubated for 72 hrs by MTT assay; assay type: functional
OVCAR-5 = test: Antiproliferative activity against human OVCAR-5 cells assessed as growth inhibition incubated for 72 hrs by MTT assay; assay type: functional
NCI/ADR-RES = test: Antiproliferative activity against human NCI-ADR-RES cells assessed as growth inhibition incubated for 72 hrs by MTT assay; assay type: functional
CAKI-1 = test: Antiproliferative activity against human CAKI-1 cells assessed as growth inhibition incubated for 72 hrs by MTT assay; assay type: functional
SN12C = test: Antiproliferative activity against human SN12C cells assessed as growth inhibition incubated for 72 hrs by MTT assay; assay type: functional
UO-31 = test: Antiproliferative activity against human UO-31 cells assessed as growth inhibition incubated for 72 hrs by MTT assay; assay type: functional
PC-3 = test: Antiproliferative activity against human PC-3 cells assessed as growth inhibition incubated for 72 hrs by MTT assay; assay type: functional
DU-145 = test: Antiproliferative activity against human DU-145 cells assessed as growth inhibition incubated for 72 hrs by MTT assay; assay type: functional
Hs-578T = test: Antiproliferative activity against human Hs-578T cells assessed as growth inhibition incubated for 72 hrs by MTT assay; assay type: functional
T47D = test: Antiproliferative activity against human T47D cells assessed as growth inhibition incubated for 72 hrs by MTT assay; assay type: functional
VL51 [2] = test: Antiproliferative activity against human VL51 cells assessed as cell growth inhibition measured after 72 hrs by MTT assay; assay type: functional, cell-based; conditions: VL51, 72 h
In short: (§1)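 Lymphoma cells grown in RPMI-1640 with 20% FBS, seeded at 5,000–10,000 cells/well by doubling time. Doses 0–10 μM, 1:2 serial dilution, DMSO ≤0.1%, 72 h at 37 °C, 5% CO2. MTT (5 mg/mL stock) added for 4 h, SDS lysis, A570 read against medium-only blanks. IC50 from triplicate assays.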

[3] = Antiproliferative activity against human HBL1 cells assessed as cell growth inhibition measured after 72 hrs by MTT assay; assay type: functional, cell-based; conditions: HBL1, 72 h
In short: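 Lymphoma cells in RPMI-1640 with 20% FBS, seeded at 5,000–10,000 cells/well depending on doubling time. Exposed for 72 h at 37 °C, 5% CO2 to a 1:2 serial dilution from 0 to 10 μM (DMSO ≤0.1%). MTT from a 5 mg/mL stock was added for 4 h, cells were lysed with 25% SDS, and A570 was read against medium-only blanks. IC50 from triplicate assays.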

SU-DHL10 = test: Antiproliferative activity against human SU-DHL-10 cells assessed as cell growth inhibition measured after 72 hrs by MTT assay; assay type: functional, cell-based; conditions: SU-DHL10, 72 h; in short: as §1
[4] = Cytotoxicity against resting human PBL cells assessed as inhibition of cell growth measured after 72 hrs by MTT assay; assay type: toxicity, cell-based; conditions: resting human peripheral blood lymphocytes (PBL)
VL51 [5] = test: Induction of cell cycle arrest in human VL51 cells assessed as reduction in accumulation of cells at S phase at 1 uM incubated for 24 hrs by PI staining based flow cytometry analysis; assay type: functional
In short: (§2)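 Seeding in 6-well plates, 2 mL medium: A549 5×10^4, CCRF-CEM 2.5×10^5, VL51 2.0×10^5. 24 h treatment, A549 detached with trypsin-EDTA. Cells fixed in 70% ice-cold ethanol, PI-labelled, analysed by flow cytometry. Mean of two independent experiments.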

CCRF-CEM [6] = test: Induction of cell cycle arrest in human CCRF-CEM cells assessed as reduction in accumulation of cells at S phase at 1 uM incubated for 24 hrs by PI staining based flow cytometry analysis; assay type: functional; in short: as §2
VL51 [7] = test: Induction of cell cycle arrest in human VL51 cells assessed as increase in mitotic cells at 1 uM incubated for 24 hrs by PI staining based flow cytometry analysis (reference value: 1.5%); assay type: functional
CCRF-CEM [8] = test: Induction of cell cycle arrest in human CCRF-CEM cells assessed as accumulation of cells at G2/M phase at 1 uM incubated for 24 hrs by PI staining based flow cytometry analysis; assay type: functional; in short: as §2
[9] = Antiproliferative activity against human HBL1 cells assessed as reduction in cell proliferation at 1 uM measured after 72 hrs by MTT assay relative to control; assay type: functional; design: scale not given: the % may be the effect or the level left
In short: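 Single-dose screen at 1 μM for 72 h at 37 °C, 5% CO2 (DMSO ≤0.1%). Cells in RPMI-1640 with 20% FBS, seeded at 5,000–10,000 cells/well. MTT added for 4 h, SDS lysis, A570 read with medium-only blanks. Percent proliferation relative to untreated cells, run in triplicate.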

Row | Structure (SMILES) | GI50 (NCI-H522) [nM] | GI50 (NCI-H460) [nM] | GI50 (NCI-H322M) [nM] | GI50 (NCI-H23) [nM] | GI50 (NCI-H226) [nM] | GI50 (HOP-62) [nM] | GI50 (CCRF-CEM [1]) [nM] | GI50 (HL-60(TB)) [nM] | GI50 (K562) [nM] | GI50 (EKVX) [nM] | GI50 (HCT-15) [nM] | GI50 (SF-268) [µM] | GI50 (SF-295) [nM] | GI50 (SNB-19) [nM] | GI50 (SNB-75) [nM] | GI50 (U-251) [nM] | GI50 (LOX IMVI) [nM] | GI50 (M14) [nM] | GI50 (OVCAR-5) [nM] | GI50 (NCI/ADR-RES) [nM] | other results
1 | COc1ccc(Cn2cc3c(c2-c2cc(OC)c(OC)c(OC)c2)CCCc2cnoc2-3)cc1 | 980 | 500 | 3280 | 2620 | 1990 | 2220 | 410 | 350 | 420 | 3000 | 480 | 4.72 | 510 | 1530 | 870 | 4470 | 990 | 390 | 3720 | 540 | GI50 (CAKI-1): 490 nM; GI50 (SN12C): 4600 nM; GI50 (UO-31): 920 nM; GI50 (PC-3): 850 nM; GI50 (DU-145): 4110 nM; GI50 (Hs-578T): 1540 nM; GI50 (T47D): 1850 nM; IC50 (VL51 [2]): 400 nM; IC50 [3]: 1000 nM; IC50 (SU-DHL10): 1800 nM; IC50 at 72 h [4]: > 10 µM; Activity (VL51 [5]): Active; Activity (CCRF-CEM [6]): Active; Activity (VL51 [7]): ~18%; Activity (CCRF-CEM [8]): Active; Activity [9]: >50%
2 | COc1ccc(Cn2cc3c(c2-c2cc(OC)c(OC)c(OC)c2)CCCc2cnoc2-3)cc1N | 260 | 400 | 840 | 1340 | 2540 | 690 | 440 | 300 | 390 | 2670 | 530 | 1.45 | 500 | 810 | 380 | 510 | 700 | 480 | 1440 | 600 | GI50 (CAKI-1): 580 nM; GI50 (SN12C): 840 nM; GI50 (UO-31): 690 nM; GI50 (PC-3): 430 nM; GI50 (DU-145): 840 nM; GI50 (Hs-578T): 400 nM; GI50 (T47D): 390 nM; IC50 (VL51 [2]): 100 nM; IC50 [3]: 500 nM; IC50 (SU-DHL10): 500 nM; IC50 at 72 h [4]: > 10 µM; Activity (VL51 [5]): Active; Activity (CCRF-CEM [6]): Active; Activity (VL51 [7]): ~18%; Activity (CCRF-CEM [8]): Active; Activity [9]: >50%
